Data published in publication PMC5801548 (Bioconjugate chemistry, 2017).

Key:
A. baumannii ATCC 19606 [1] = experiment: Disk diffusion assay; type: cell-based; conditions: Ab ATCC 19606, 20 μg on blank disc (Ø = 0.6 cm), 24 h
In short: (§1)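 The test compound (20 µg) was loaded onto a blank 0.6 cm disc and placed on an agar plate inoculated with the bacterium. The plate was incubated for 24 h, and the diameter of the bacteria-free zone around the disc was measured in cm. Saline was included as a control.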

P. aeruginosa ATCC 27853 = experiment: Disk diffusion assay; type: cell-based; conditions: Pa ATCC 27853, 20 μg on blank disc (Ø = 0.6 cm), 24 h
In short: as §1

Ab ATCC 19606 = conditions: broth microdilution, mass basis; data with * ref [21]; cited from earlier work
A. baumannii ATCC 19606 [2] = experiment: Time-kill study; type: cell-based; conditions: 4 × MIC (mass based; higher value where MIC is a range)

Substance	Diameter of Zone of Inhibition (ZOI) (A. baumannii ATCC 19606 [1]) [cm]	Diameter of Zone of Inhibition (ZOI) (P. aeruginosa ATCC 27853) [cm]	Minimum inhibitory concentration against Ab ATCC 19606 (MIC) (Ab ATCC 19606)	Time to inhibit the growth of bacteria to levels approaching the detection limit (A. baumannii ATCC 19606 [2])
colistin	1.8	1.8	1* mg/L	
colistin methanesulfonate [CMS]	1.8	1.7	16* mg/L	around 6 h
